The results in this text go back to the EternaBench riboswitch data.

In this series the test system is MS2 coat protein. Briefly: apparent Kd, MS2 coat protein; higher = weaker binding; RNA-MaP array; FMN 200 µM where present. In short, it runs like this:
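The apparent Kd is reported as the median of filtered per-cluster binding-curve fits. To get these curves, designs transcribed by stalled E. coli RNA polymerase on Illumina sequencing-chip clusters were titrated with SNAP-549-labelled MS2 coat protein from 0.7 or 1.5 nM, doubling to 3 µM. Titrations were run without and then with constant ligand in 100 mM Tris-HCl pH 7.5, 80 mM KCl, 4 mM MgCl2, BSA, DTT, yeast tRNA and Tween-20, and green signal was normalised to red-channel RNA signal and control-cluster median Fmax.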

Setting [1] is: designed as: OFF switch for flavin mononucleotide, no ligand.
Setting [2] is: ligand present: flavin mononucleotide, designed as: OFF switch for flavin mononucleotide.
The mark [3] stands for this setting: designed as: ON switch for flavin mononucleotide, no ligand.
[4] abbreviates: ligand present: flavin mononucleotide, designed as: ON switch for flavin mononucleotide.

In general, apparent Kd refers to a dissociation constant that holds for the conditions of the assay. On to “AAAAAGUCAGGAUAUCGGAAAAAAAAAAAAAAAAAAAAAAACGAGAAGGGACAUGAGGAUCACCCAUGUAAAAA”, for which the “apparent Kd” value stood at 55.8 nM under setting [1] and 68.2 nM under setting [2].
“UGAUACAUGAGGGUCUCCCAUGACAUGAGGAUCACCCAUGUGCAGGAUAUACGUGUGAUAAUAUAGUAGAAGGGCAGUCUAUGU”: the “apparent Kd” value runs as follows: under setting [1], 345 nM; under setting [2], 577 nM.
On to “AAAAUACAUGAGGAUCACCCAUGUGAGUCGAACGCAGGAUAUCGCCGUUGAAAAGGGCGGCGAGAAGGGUGCCGAA”, for which the “apparent Kd” value reads like this: under setting [3], 62.5 nM; under setting [4], 46.8 nM.
In the case of “GGAUUGGACAGAGGAUAUACGUGCUAGAGAUACUAGCAAAAUUUCCUCACAUGAGGAUCACCCAUGUAGAAGGCUGUCCUAUCG”, the “apparent Kd” value is, setting by setting: under setting [1], 15.6 nM; under setting [2], 378 nM.
“UAGUAUUAGCGAGGAUAUCGUAUGUUCAAUUUUUUAUAUUGUUUACAUGAGGAUCACCCAUGUUACGAGAAGGCGCAUGGGAUU”: the “apparent Kd” value is, setting by setting: under setting [3], 466 nM; under setting [4], 85.8 nM.
For “UGGUACAUGGGAGGAUAUGGGACAUGAGGAUCACCCAUGUGAAAAUUAAAUAUGCCGAUAGGCAACUAGAAGGCCCAUGUACCU” the same measures were 33.1 nM and 15.4 nM.
Take “AUAUUUAUUUAGAAGGACAUGAGGAUCACCCAUGUCGCUGGGCGCGGGAAACCGUGCCCGGCCAUGUAGGAUAUAGGUAGAUAU”: the “apparent Kd” value worked out at 14.2 nM under setting [1] and 12.2 nM under setting [2].
On the same counts, the results for “ACUAAUUAGUGAGGAUAUACAUAAUUUAUAACUGUAGAAGGCACAAACCUCAAGACAUGAGGAUCACCCAUGUGGUAUAUAGAU” are 169 nM and 388 nM.
For “AUCAGCUCGUCAGGAUAUACGUCACUGCGUCAGCAAUGUGGUAAGAUCACAUGAGGAUCACCCAUGUAGAAGGGACGAGCUGAU” the same measures were 29.9 nM and 289 nM.
On the same counts, the results for “GGUUGGCGAGGAUAUACAUGAGGAUCACCCAUGUGGUCCUGCGAUAGAAUCGCCCUUUGUAGAAGGCGCGGGUC” are 67 nM and 55.2 nM.
Turning to “GAUUCACAUGAGGAUCACCCAUGUCGUAAUAUGGGAGGAUAUACGUGGACCGUAGUCCGCGUAGAAGGCCUAAUUG”, the “apparent Kd” value runs as follows: under setting [3], 172 nM; under setting [4], 36.6 nM.
With “AUCUAUCAUGUAGGAUAUGCGUGGCGAAGCUAUGCAGAAGGACAUGAGGAUCACCCAUGUCUUUCUGUCUGCGGACGGACAGGA”, the “apparent Kd” value came to 23.6 nM under setting [1] and 72.7 nM under setting [2].
Consider “GGAAAUCAUGUAGGAUAUGCAUGGCGAAGCUACGCAGAAGGACAUGAGGAUCACCCAUGUUAUAGCUACCCGUUACGGUGGCAA”, for which the “apparent Kd” value worked out at 131 nM under setting [1] and 119 nM under setting [2].
On the same counts, the results for “ACCAUUUACUAAUCCUCUAUACAUGAGGAUCACCCAUGUUAAGAGGAUAUCAUCGUUCGCCGCGUUGAGAAGGCUUAGCAUUCG” are 14.8 nM and 23.1 nM.
In the case of “AUCAGCUCGUCAGGAUAUACGUCACUGCGUCAGCAGUGUGGUAAGAUCACAUGAGGAUCACCCAUGUAGAAGGGACGAGCCGAU”, the “apparent Kd” value is, setting by setting: under setting [1], 13.2 nM; under setting [2], 306 nM.
For “CCUCCCUGAGGAUAUCCACCCUCAUACAUGAGGAUCACCCAUGUUCAACCCUGGGUACCCGGAGAAGGCAGAUUUC” the same measures were 116 nM and 175 nM.
For “GCCUCAUCCGUCAGGAUAUACAGCCGCUCCCUGUUGUAGAAGGGACAUGAGGAUCACCCAUGUACGUACCACCC” the same measures were 53.6 nM and 117 nM.
For “UACAUGAGGAUCACCCAUGUUUUGUCGUGUAUGGUAUUUAUCUAGGAUAUCAUUUUAUUUAGGUAUGAGAAGGAGAAUAUUAAU” the same measures were 35.4 nM and 36.2 nM.
As for “UUAAUUAUACAAGGAUAUCUAUUGUAGUUUCGACUUACAUGAGGAUCACCCAUGUUUUUAUGUUUAGAGAAGGUGUAUUUUCAG”, the “apparent Kd” value reads like this: under setting [3], 104 nM; under setting [4], 77.3 nM.
On the same counts, the results for “ACAUACUCUCGAGGAUAUCGUAUAAUUAUUAAACGAGAAGGCGAUUGUUUAUUUCUAAUACACGACAUGAGGAUCACCCAUGUA” are 27.1 nM and 25.4 nM.
Take “AUUCAGUCAGGAUAUCGUUAAUUUAAUUGUUUGUUUUAGUUCGAGAAGGGACAUGAGGAUCACCCAUGUACUUU”: the “apparent Kd” value turned out to be 20.2 nM under setting [1] and 19.3 nM under setting [2].
On the same counts, the results for “AAAGUGUCAGGAUAUUGUUAGUUUAGUUGUUUGUAUUAGUUCGAGAAGGGACAUGAGGAUCACCCAUGUUGAAA” are 34 nM and 32.9 nM.
On to “AAGGUACGAGGAUAUACAUAGAUACAGACACAUGUGCAUGUACAUGAGGAUCACCCAUGUAGAAGGCGUAUAUA”, for which the “apparent Kd” value is, setting by setting: under setting [1], 30.2 nM; under setting [2], 110 nM.
For “CAGCUGAAAGUCAGGAUAUCUAGAGCGAUAGCUCUAGAGAAGGGACAUGAGGAUCACCCAUGUCACUCCAGCUG”, the “apparent Kd” value came to 17.1 nM under setting [1] and 20.4 nM under setting [2].
For “GCGUUACAUGAGGAUCACCCAUGUGAGGAUAUGGUUCGGUACUGUCCUGUCGCGUACUCCAGAAGGCACGUGUC”, the “apparent Kd” value reads like this: under setting [1], 31.3 nM; under setting [2], 34.7 nM.
Regarding “UAUUAAUACGAAGGAUAUGGUUACAUGAGGAUCACCCAUGUAUGUAUAUUGAUCUAGAUUUUUAACCAGAAGGUCGUGAGUAAA”, the “apparent Kd” value under setting [1] came to 34.9 nM and the “apparent Kd” value under setting [2] came out at 59 nM.
For “CUCAUGUUAGGAUAUGCGCUCAACGUAGUGGUCGAGCUCUAGCAGAAGGAACAUGAGGAUCACCCAUGUUUGCA” the same measures were 58.1 nM and 26.8 nM.
For “AACGAGGCAGGAUAUACAUGAGGAUCACCCAUGUGCUUGCAUGGCGUGGGAAGUCAUCGUAGAAGGGCCAUGCC” the same measures were 154 nM and 74.2 nM.
For “AUUAUGACCGAGUUAUACUUCUAAACAUGAGGAUCACCCAUGUAGGAUAUCAGCACGAUAAGUGCUGAGAAGGACAUCUCGGUC” the same measures were 13.7 nM and 14.6 nM.
As for “GGGAUUAAGGCAGGAUAUCCGGGUUGGCCUCGACAUGAGGAUCACCCAUGUGGAGAAGGGCCGACUGCUCGAAAGGCGGUCAAG”, the “apparent Kd” value reads like this: under setting [1], 214 nM; under setting [2], 67.4 nM.
“CCACGUCACAUUAACAUGAGGAUCACCCAUGUCUCUAGACAUGAGGAUAUGGAUCCUAAUUGGAUCCAGAAGGCAUGGACGUGG”: the “apparent Kd” value runs as follows: under setting [3], 1420 nM; under setting [4], 138 nM.
Take “UUUCAGUCAGGAUAUCGUUAAUUUAAUUGUUUGUUUUAGUUCGAGAAGGGACAUGAGGAUCACCCAUGUACUUU”: the “apparent Kd” value was determined as 20 nM under setting [1] and 20 nM under setting [2].
In the case of “CAUCAGGUACGAGGAUAUCCGCGAUCUCUUCGAGGAGAAGGCGUACAUGAGGAUCACCCAUGUGGGCGAGACAGACGAAGUCUG”, the “apparent Kd” value runs as follows: under setting [1], 114 nM; under setting [2], 59.5 nM.
On the same counts, the results for “GGUGGACAUGAGGAUCACCCAUGUGAGGAUAUCGGCUGGCUAGUGGCGGAUGGCUUCUCGAGAAGGCGCAUAGU” are 76.9 nM and 66 nM.
For “GUGACGAUGUAAGGAUAUGCAGUGGAUAACACUGCAGAAGGUACAUGAGGAUCACCCAUGUAACUCUAAUAAUAAUAACGUCAC” the same measures were 12.1 nM and 17 nM.
Consider “AAAAGACAUGAGGAUCACCCAUGUGAAAACAUACAAGGAUAUGUGUGGAAACCGUACUAUACAGAAGGUGUAUGUC”, for which the “apparent Kd” value by setting is: under setting [3], 34.8 nM; under setting [4], 20 nM.
On the same counts, the results for “AGCUAAAACGAAGGAUAUACAAACAUGAGGAUCACCCAUGUAUACAUGAUUUAUUGUGAUCACAUGUAGAAGGUCGUACUAACA” are 958 nM and 225 nM.
On the same counts, the results for “GCCCUAAAGCGGGCCGACCAUACAUGAGGAUCACCCAUGUCGAGAAGGUGCUCACGGGUGGGUGGCAAGGAUAUCGGGUCGGAA” are 65.6 nM and 32.6 nM.
Turning to “GCCUAAAGUGAGGAUAUCUAGCGCGUAAAGGCAGGAGAAGGUGCAACAUGAGGAUCACCCAUGUAGGCUGUCUA”, the “apparent Kd” value reads like this: under setting [1], 19.5 nM; under setting [2], 20 nM.
On the same counts, the results for “CCAUGGCUGUGAGGAUAUGUCUGACAAAGUCAGACAGAAGGCACAUGAGGAUCACCCAUGUGAAAACACCAACAAAAGCCAUGG” are 5.93 nM and 6.9 nM.
“UGUUGUAUUACAGGAUAUCUAGAAUUUUUAUUUAGAGAAGGGUAUUCACAUGAGGAUCACCCAUGUAUAUACGAGGAAGUUGUG”: the “apparent Kd” value by setting is: under setting [3], 33.7 nM; under setting [4], 33.8 nM.
With “CGGUGACGUGUAGGAUAUGGAGAUGGGUUUUGGCCAGAAGGACAUGAGGAUCACCCAUGUGGUAGAGGGUUGGCGGCUGCCCGU”, the “apparent Kd” value reads like this: under setting [1], 16.7 nM; under setting [2], 18.7 nM.
For “GCCCUCGCUGAGGAUAUUAUCUGGUUCGAUUGAUAAGAAGGCAGUACAUGAGGAUCACCCAUGUGGUUCGUCCG” the same measures were 76.7 nM and 363 nM.
On the same counts, the results for “AAUUCACAUGAGGAUCACCCAUGUGAGGAUAUGGAUUCGCUGGCCGUAGCCAGUGGAUCCAGAAGGCGCAUGAU” are 29.2 nM and 35.6 nM.
On the same counts, the results for “CCAGGCUUCGAGAAGGACAUGAGGAUCACCCAUGUGCGUGUGAAGCAGCCGUGAGGCUGCAUCAUGUAGGAUAUCGGAGUCUGA” are 71.8 nM and 396 nM.
Turning to “AACUGACAUGAGGAUCACCCAUGUCAGGAUAUGACUUGACGAAAUAAAACACGUCAUGUCAGAAGGGACAUGAA”, the “apparent Kd” value was 17.4 nM under setting [1] and 15.2 nM under setting [2].
Turning to “AUAUCCUAGAUAGGAUAUACUGAGGUUGAAUGGGUAGAAGGAUCGAUAGGGAAGACUACAUGAGGAUCACCCAUGUUGUGUAUU”, the “apparent Kd” value came out at 99.4 nM under setting [3] and 90.2 nM under setting [4].
Take “ACGAGUACAGGAUAUACAUGAGGAUCACCCAUGUGAGAAUUAAGUGGCGUACCACAAAGUAGAAGGGUACUCGA”: the “apparent Kd” value under setting [1] was found to be 40.3 nM and the “apparent Kd” value under setting [2] amounted to 236 nM.
